# Assay results from different studies.
# Compare with care: the assays were run in different laboratories.
# Target: Dual specificity protein kinase CLK1 (CLK1, Homo sapiens, UniProt P49759)
# Technique: competition with immobilised ligand
Compound,read-out,tested at,remaining binding [%]
O=C(c1ccc(Nc2ncc(Cl)c(-c3ccc(Cl)s3)n2)cc1)N1CCC(N2CCCC2)CC1,binding,1 µM,3.9
Cc1cc(C)c(-n2ccn3nc(-c4cccnc4)cc23)cc1NC(=O)c1cc(C#N)cc(S(F)(F)(F)(F)F)c1,cell-free assay,0.1 µM,96.2
COc1ncc2cc3ccccc3nc2c1C#N,cell-free assay,5 µM,98
COc1cnc(Nc2cccc(S(N)(=O)=O)c2)nc1N1CCN(c2ccccc2)C(=O)C1,binding,1 µM,100
COc1cc(-c2cn(C3CCc4c(F)cccc4N(CC(F)(F)F)C3=O)nn2)ccc1-n1cnc(C)c1 (centres unmarked),cell-free assay,1 µM,77
FC(F)(F)Oc1cccc(-c2cnc3ccc(-c4ccncc4)nn23)c1,cell-free assay,5 µM,0.7
O=S(=O)(NC1CCC(c2cc(F)ccc2F)(S(=O)(=O)c2ccc(Cl)cc2)CC1)C(F)(F)F (centres unmarked),cell-free assay,1 µM,78
C=CC(=O)N1CCC(C(=O)NCC(=O)N2CCN(c3nc(-c4cnc(N)nc4C(F)F)nc(N4CCOCC4)n3)CC2)CC1,binding,1 µM,93
O=C(c1ccc(Nc2nccc(-c3cc4ccccc4s3)n2)cc1)N1CCC(N2CCCC2)CC1,binding,1 µM,13
c1cncc(-c2cccc(Nc3nccc(NC4CCCCC4)n3)c2)c1,binding,10 µM,1.1
O=C(NCCCN1CCOCC1)c1ccc(Nc2nccc(-c3cc4ccccc4s3)n2)cc1,binding,1 µM,12
O=C(NCC1CCOCC1)c1n[nH]cc1NC(=O)c1c(F)cccc1F,binding,1 µM,30
CN([C@@H]1CCc2c(CC(=O)O)c3cc(S(C)(=O)=O)ccc3n2C1)S(=O)(=O)c1ccc(F)cc1,cell-free assay,1 µM,100
COc1cnc(Nc2cccc(S(N)(=O)=O)c2)nc1N1CCN(c2ccccc2)CC1,binding,1 µM,96
